Results collected from several papers.
Compare with care: the assays were run in different laboratories.
Target: Mitogen-activated protein kinase kinase kinase kinase 1 (MAP4K1, Homo sapiens, UniProt Q92918)

| Structure (SMILES) | effect on | technique | tested at | remaining binding |
| --- | --- | --- | --- | --- |
| O=C(NCC1CCOCC1)c1n[nH]cc1NC(=O)c1c(F)cccc1F | binding | competition with immobilised ligand | 1 µM | 71% |
| FC(F)(F)Oc1cccc(-c2cnc3ccc(-c4ccncc4)nn23)c1 | cell-free assay | competition with immobilised ligand | 5 µM | 68% |
| CN(C)C(=O)Cn1cc(-c2nc([C@@](C)(c3ccc(-c4cnc(N)nc4)cc3)C3CC3)no2)cn1 | cell-free assay | competition with immobilised ligand | 1 µM | 100% |
| Cc1cnc(Nc2ccc(C(=O)N3CCC(N4CCCC4)CC3)cc2)nc1-c1cc2ccccc2s1 | binding | competition with immobilised ligand | 1 µM | 22% |
| COc1cnc(Nc2cccc(S(N)(=O)=O)c2)nc1N1CCN(c2ccccc2)C(=O)C1 | binding | competition with immobilised ligand | 1 µM | 87% |
| Cc1cnn2ncc(-c3ccnc(N(C)C)n3)c2c1 | binding | – | 1 µM | 99% |
| O=C(NCCCN1CCOCC1)c1ccc(Nc2ncc(Cl)c(-c3ccc(Cl)s3)n2)cc1 | binding | competition with immobilised ligand | 1 µM | 17% |
| COCCOc1nc(-c2ccc(Cl)nc2)nc2c1CN(C(=O)c1ncn3ccccc13)CC2 | cell-free assay | competition with immobilised ligand | 0.1 µM | 92% |
| C[C@H]1CCN(c2nccc(-c3cnn4ncccc34)n2)C1 | binding | – | 1 µM | 99% |
| CCOCCn1cc(C(=O)Nc2ccc(-n3nc(-c4cccnc4)cc3C(F)(F)F)cn2)ccc1=O | cell-free assay | competition with immobilised ligand | 1 µM | 81% |
| CN(C)c1ncc(F)c(-c2cnn3ncccc23)n1 | binding | – | 1 µM | 100% |
| CSc1cccnc1N1CCN(Cc2nc3ccccc3[nH]2)CC1 | cell-free assay | competition with immobilised ligand | 1 µM | 100% |
| F[C@@H]1CCN(c2nccc(-c3cnn4ncccc34)n2)C1 | binding | – | 1 µM | 100% |
| CNC(=O)[C@@H]1CC[C@@H](n2c(-c3ccc4cnccc4c3)nc3ccc(C(=O)NCc4cccc(C(N)=O)c4)cc32)C1 | binding | competition with immobilised ligand | 1 µM | 82% |
| COc1ccnn2ncc(-c3ccnc(N(C)C)n3)c12 | binding | – | 1 µM | 100% |
| O=C(c1ccc(Nc2ncc(Cl)c(-c3cc4ccccc4s3)n2)cc1)N1CCC(N2CCCC2)CC1 | binding | competition with immobilised ligand | 1 µM | 26% |
| N#Cc1ccc(Nc2ccc3[nH]c(=O)[nH]c3c2)c(Cl)c1 | cell-free assay | competition with immobilised ligand | 1 µM | 100% |
| CCN1CCN(Cc2ccc(C(=O)Nc3ccc(C)c(Oc4ccc5c(c4)CC(=O)N5)c3)cc2C(F)(F)F)CC1 | binding | competition with immobilised ligand | 1 µM | 90% |
| CC1CCCN1c1nccc(-c2cnn3ncccc23)n1 (stereo not shown) | binding | – | 1 µM | 100% |
| CNC(=O)Nc1ccc2c(c1)[C@@]1(CC2)OC(=O)N(CC(=O)N(Cc2ccc(F)cc2)[C@@H](C)C(F)(F)F)C1=O | cell-free assay | competition with immobilised ligand | 1 µM | 90% |
| N[C@H]1CCN(c2nccc(-c3cnn4ncccc34)n2)C1 | binding | – | 1 µM | 100% |
| FC(F)(F)c1ccc2c(c1)nc(-c1cccnc1)n2C1CC1 | cell-free assay | competition with immobilised ligand | 1 µM | 93% |
